SMARCA2 act – increases SMARCA2 function in MMTV reporter cells; MG213 cells, MMTV-luciferase reporter, dexamethasone, overnight; activation, % at 9.1 µM; hit rate 1% among 370,000; in the data active means activation above about 7.8%;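 further: 0% = vehicle wells and 100% = reference activator wells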
AHR act – activators of human aryl hydrocarbon receptor; P35869; AHR-responsive luciferase reporter cells, luminescence; activation, % at 5 µM; hit rate 2.5% among 320,000; AID 2796; in the data active means activation above about 47%;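 further: 0% = vehicle wells and 100% = reference agonist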
TbMetRS inhib – Trypanosoma brucei MetRS inhibition | purified T. brucei MetRS, ATP depletion, Kinase-Glo luminescence | inhibition, % at 11.9 µM | hit rate 0.4% among 360,000 | AID 624268;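 active means inhibition above a per-plate cutoff of the control wells' mean inhibition plus 3 SD, cut at about 5.5% in these data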;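 further: 0% = DMSO wells median and 100% = median of wells with control inhibitor compound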
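technique = Kinase-Glo luminescence, ATP depletion format | system = purified MetRS (methionyl-tRNA synthetase) enzyme from Trypanosoma brucei | timing = 15 min preincubation, 2 h reaction, all 25 °C | evaluation = percent inhibition versus plate control medians | dosing = single dose, 11.9 µM final nominal, 0.9% final DMSO | also added = substrates ATP, L-methionine and bulk Escherichia coli tRNA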
Efflux pump inh – blocks antifungal efflux pumps in multiplex yeast assay; inhibition, % at 10 µM; hit rate 0.44% among 330,000; AID 485275; S. cerevisiae Candida pump triplex, Nile Red efflux;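 active means plate passing quality check with inhibition over a set limit, or well fluorescence over plate mean plus 4 SD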;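 further: Nile Red retained in pooled yeast measured as flow cytometry median fluorescence; 0% = buffer negative control and 100% = Enniatin B positive control; higher means more Nile Red kept so more efflux inhibition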
TAG inh – inhibitors of triacylglycerol accumulation | inhibition, % at 12.5 µM | hit rate 0.66% among 230,000 | AID 651582 | H9c2 cells, Nile Red lipid (TAG) fluorescence; cells loaded with 200 µM oleic acid;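 active means pattern-corrected inhibition of lipid staining of at least 50% with the nuclear-stain viability signal not falling by more than 50%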;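 further: 0% = DMSO wells and 100% = triacsin C control wells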
Numbers without * were called inactive; · = no result shown. Hits are enriched below; roughly 4.1% of the tested compounds scored in any of these assays.

SMILES	SMARCA2 act	AHR act	TbMetRS inhib	Efflux pump inh	TAG inh
COc1cc(/C=N/Nc2nc(C)nc3c2cnn3-c2ccccc2)ccc1O	-4	·	0	·	57*
O=C(Nc1c(O)c2ccccc2[nH]c1=O)c1ccco1	1	78*	0	0	14
CCCc1nc2oc3c(Cl)ncnc3c2c2c1CCCC2	2	-1	0	0	2
Cc1cccc(N2C(=O)CC(N3CCC(c4nc5ccccc5[nH]4)CC3)C2=O)c1 (centres undefined)	4	1	2	0	-15
CCCCCCCCC[n+]1cccc2c3ccccc3ccc21	·	-6	5.7*	0	·
N#Cc1cccc(NC(=O)OC2CCC23CCC(c2ccccc2)CC3)c1 (centres undefined)	-3	·	·	·	·
C/C(=N\Nc1nc(C)cc(C)n1)c1ccc(C)o1	-2	27	0	0	-2
N=C1/C(=C\c2ccc(-c3cccc(Cl)c3)o2)C(=O)N=C2SC=C(c3ccccc3)N12	-3	49*	0	0	·
CCc1ccc2nc(NC(=O)C3CSC4(C)CCC(=O)N34)sc2c1 (centres undefined)	4	66*	0	0	6
C=CCOc1c(OC)cc(/C=N/Nc2cccc(C(=O)O)c2)c(Br)c1Br	5	5	0	1	57*
Cn1c2ccccc2c2n[nH]c(=S)nc21	-1	75*	1	0	3
CCn1nc(C)c(/C=N\NC(=O)c2ccc3c(c2)OCO3)c1C	-5	73*	0	0	14
S=C(Nc1cccc(Cl)c1)OC1CCC12CCC(c1ccccc1)CC2 (centres undefined)	-2	·	·	·	·
O=C(c1cc(=O)[nH]c2ccccc12)N1CCN(Cc2ccc3c(c2)OCO3)CC1	-1	·	0	·	12
COc1cccc(OCC(C)CN2CCC(C(O)(c3ccccc3)c3ccccc3)CC2)c1 (centres undefined)	-5	·	·	·	·
CCOc1ccc(Br)cc1C(=O)N/N=C/c1cccnc1	0	67*	2	0	·
O=C(CSCc1nc2ccccc2[nH]1)Nc1ccc(Oc2ccccc2)cc1	-3	13	1	0	·
COC(=O)[C@]12C[C@H](CC(=O)NCC34CC5CC(CC(C5)C3)C4)C(=O)N(CCc3ccc(OC)c(OC)c3)C1=C[C@H](C1CCCC1)O[C@@H]2C	-3	·	·	·	·
Cc1nn(-c2ccc(F)cc2)c2nc(N)c(C#N)c(-c3cccs3)c12	-1	65*	-1	0	-136
Nc1[nH]c(C(=O)c2ccccc2)c(-c2ccccn2)c1C(=O)c1c[nH]c2ccc(F)cc12	-1	·	·	·	·
COC(=O)c1ccc(NC(=O)c2ccc(NC(=O)c3ccco3)cc2)cc1	-1	-14	0	11*	27
COc1cccc2sc(NNC(=O)C3=COCCO3)nc12	-1	13	0	0	-5
COc1ccc(N(C(C)=O)c2nc(C)cc(C)c2C#N)c(OC)c1	1	78*	-1	0	1
COc1cc(-c2ccccc2)nc2ccccc12	-3	48*	0	0	0
CCC(NC(=O)c1cccc2c1C(=O)N(Cc1cccnc1)C2)c1ccccc1 (centres undefined)	-7	·	·	·	·
SMILES	SMARCA2 act	AHR act	TbMetRS inhib	Efflux pump inh	TAG inh
O=C(COC(=O)c1cc([N+](=O)[O-])ccc1N1CCCC1)Nc1ccccc1OC(F)F	-3	·	0	·	-7
O=C(COc1ccccc1)Nc1nc(-c2cccnc2)cs1	-1	55*	0	0	-20
CCN(CC)C(=O)CC[C@H]1CC[C@]2(CCCN(C(=O)C3CCCC3)C2)O1	-3	·	·	·	·
CC1Sc2n(c3ccccc3[n+]2C)N=C1c1ccccc1 (centres undefined)	-4	74*	0	-1	·
Cc1ccccc1NC(=O)CN1CCN(c2nc(-c3ccccc3)cs2)CC1	3	·	·	·	·
CCOc1ccc(-c2nnc(NC(=O)Cc3ccc(OC)cc3)o2)cc1	-1	4	0	0	·
COc1ccc(-n2c(SCC(=O)NN=Cc3c(O)ccc4ccccc34)nnc2-c2ccc(C(C)(C)C)cc2)cc1	-4	·	·	·	·
COc1ccc(C)cc1NC(=O)n1ncc2cc(Cl)ccc21	0	56*	-1	5	·
O=C(CNc1ccc2c(c1)OCO2)N/N=C\c1ccccc1Cl	-2	81*	0	0	·
Cc1ccc2nc(SCc3nc4ccccc4c(=O)[nH]3)[nH]c2c1	8	30	0	0	-1
COc1cc2c(C)nc3c(c(C)nn3-c3ccccc3)c2cc1OC	-2	21	1	0	13
COc1ccccc1NC(=O)c1[nH]c(C)c(C(C)=O)c1C	1	55*	0	0	6
COc1cc(/C=C(\C#N)c2nc3ccc(C)cc3[nH]2)c([N+](=O)[O-])cc1OC	1	66*	5	0	2
CC1(C)Cc2c(c(N3CCOCC3)nc3sc(-c4ccc(C(=O)O)o4)c(N)c23)CO1	0	1	0	0	22
C[C@H](O)[C@@H]1CN2CCc3c([nH]c4c(-c5ccccc5)cccc34)[C@@H]2C[C@@H]1N(C)C(=O)c1ccco1	1	·	·	·	·
COC(=O)[C@]1(CC(C)C)NC=C(C(=O)c2ccccc2)[C@@H]1c1cccs1	-1	·	·	·	·
COc1ccc(CCC(=O)OCc2csc(CC(=O)Nc3ccc(C)cc3)n2)cc1OC	2	6	0	0.9*	7
Cc1ccc2nc(SCC(=O)Nc3cccc([N+](=O)[O-])c3)[nH]c2c1	-1	89*	72*	0	·
CCOc1ccc(C(=O)NNC2CC(=O)N(Cc3ccc(Cl)cc3)C2=O)cc1OC (centres undefined)	1	5	0	0	-4
S=C(Nc1ccc2c(c1)OCO2)Nc1ccc2c(c1)OCO2	4	68*	0	0	-1
CCCCCOc1ccc(Br)cc1/C(C)=N/NC1=NCCN1	-4	62*	0	0	69*
COc1ccc2c(c1)CCC1C2=NN(/C(C)=C\C(C)=O)C1c1ccc(F)cc1 (centres undefined)	5	60*	-1	0	-11
COc1ccc(CCN(Cc2cccs2)S(=O)(=O)c2ccc(F)cc2)cc1OC	-9	·	·	·	·
Cc1cc2cccc(C)c2nc1SCC(=O)NNC(=O)c1ccco1	-3	52*	0	0	-1
CN1CCN(C(=O)/C(=C/c2cn(C)c3ccccc23)NC(=O)c2ccccc2)CC1	-2	50*	0	0	·
SMILES	SMARCA2 act	AHR act	TbMetRS inhib	Efflux pump inh	TAG inh
COc1cc(/C=C(\C#N)c2nc3ccccc3[nH]2)cc(Br)c1OCc1ccccc1	0	26	0	0	·
C[C@H]1CCCN1c1cccc2c1S(=O)(=O)N1CC[C@@H](C1)O2	-3	·	·	·	·
N#C/C(=C(/O)c1cccs1)c1nc2ccccc2[nH]1	-2	54*	0	0	3
CN(C)c1oc(/C=C/c2ccccc2)nc1C#N	0	50*	0	0	·
O=C(Nc1ccccc1O)c1ccc(Cl)cc1	1	66*	0	0	-29
Cc1ccc(NCC(=O)N/N=C/c2ccc(OC(=O)c3ccco3)cc2)cc1	4	59*	-1	0	·
CS(=O)(=O)N1CCN(c2ccccc2NC(=O)c2cc(Br)ccc2Cl)CC1	-6	5	0	0	7
N#Cc1ccc2nc(-c3ccc(CN4CCC(c5nc6ccccc6[nH]5)CC4)cc3)c(-c3ccccc3)nc2c1	-2	·	·	·	·
COc1cc(Cn2c3ccc(NC(=O)CC(C)(C)C)cc3c(=O)n2C)ccc1F	1	·	0	·	-5

Screens from PubChem BioAssay.
